Bioassay records deposited in PubChem by Johns Hopkins Ion Channel Center.
Only some compounds are listed: those with a hit (about 3.7% of all), similar ones and a draw of the others.
Kir21 block: blocks the mouse Kir2.1 inward-rectifier potassium channel; P35561; HEK293-Kir2.1, FluxOR thallium flux fluorescence; active compounds read low; B-score at 10 µM; actives 0.85% (n = 310,000); AID 1672;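 active means fluorescence ratio B-score at or below minus 3 SD of library scores, with starting-brightness B-score within 2 SD, cut at about -4.2 in these data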;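 further: channel flux triggered by added potassium and thallium sulfate stimulus; B-score of peak minus minimum fluorescence over baseline after thallium stimulus; more negative B-score means stronger Kir2.1 block with less thallium influx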
Target sequence (P35561 whole entry, looked up): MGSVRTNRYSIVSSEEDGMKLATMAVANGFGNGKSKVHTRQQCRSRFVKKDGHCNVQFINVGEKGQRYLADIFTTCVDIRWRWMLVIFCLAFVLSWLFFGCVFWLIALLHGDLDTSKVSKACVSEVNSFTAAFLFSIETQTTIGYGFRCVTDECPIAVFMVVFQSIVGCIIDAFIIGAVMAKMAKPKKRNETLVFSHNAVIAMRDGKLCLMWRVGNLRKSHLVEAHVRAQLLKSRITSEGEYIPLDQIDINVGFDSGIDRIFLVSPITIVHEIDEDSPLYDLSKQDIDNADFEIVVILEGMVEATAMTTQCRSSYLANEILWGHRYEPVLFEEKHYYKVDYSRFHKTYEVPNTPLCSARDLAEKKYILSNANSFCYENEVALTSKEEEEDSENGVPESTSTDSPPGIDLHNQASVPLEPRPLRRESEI
KCNK3 block: human KCNK3 channel inhibition, primary screen; CHO-KCNK3 thallium flux, FluxOR fluorescence; active compounds read low; actives 0.84% (n = 340,000); B-score at 10 µM; O14649;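 active means B-score under library mean minus 4 SD, starting fluorescence ratio at most library mean plus 5 SD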;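 further: more negative B-score means stronger inhibition of thallium flux through KCNK3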
hERG rescue: compounds protecting human hERG from proarrhythmic drug block; activation (rescue from dofetilide block), less the hit threshold, % at 10 µM; CHO-hERG, FluxOR thallium flux, dofetilide IC70 present; Q12809; actives 0.51% (n = 310,000);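 active means activation above the mean of controls blocked by dofetilide plus 5 SD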;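 further: thallium influx through hERG after potassium depolarization seen as dye fluorescence rise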
KCNQ1 pot: potentiates or activates the human KCNQ1 potassium channel; P51787; CHO-K1 KCNQ1, thallium flux FluxOR fluorescence; active compounds read high; B-score at 10 µM; actives 0.35% (n = 310,000); AID 2648;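 active means fluorescence ratio B-score, a plate-corrected score, at least three library SD, with initial intensity B-score within 5 SD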
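assay system = KCNQ1-transfected CHO-K1 cells | medium = assay buffer with matched DMSO | probe or stimulus = depolarizing K+/Tl+ stimulus, K2SO4 and Tl2SO4 each 12.5 mM in 5x stock | dosing = single dose | incubation = dye 90 min, compound 20 min, room temperature | detection = kinetic FluxOR fluorescence, 10 s baseline plus 110 s post-stimulus | evaluation = ratio B score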
KCNQ1 inh: human KCNQ1 channel inhibition | CHO-K1 KCNQ1, FluxOR thallium flux fluorescence; active compounds read high | P51787 | actives 1.3% (n = 310,000) | B-score at 10 µM;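 active means compounds whose thallium flux B-score, printed positive for inhibition, exceeds three library SD while starting fluorescence stays within three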;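 further: channel opened by potassium depolarization with thallium stimulus after 20 min compound exposure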
KCNK9 inh: blocks the human KCNK9 two-pore domain potassium channel; B-score at 10 µM; Q9NPC2; actives 1.2% (n = 310,000); HEK293 KCNK9, FluxOR thallium flux fluorescence; active compounds read low; AID 488922;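 active means ratio B-score over 3 SD below the library mean, with starting fluorescence within 5 SD of its mean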;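 further: negative B-score means less thallium flux so channel inhibition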
Each line names hits and unclear results; the compound was inactive in the other large screens.

Cc1ccccc1NC1=NC(=S)N(c2ccccc2)C12CCCCC2	hERG rescue 12, KCNQ1 pot 15
CCC(C)(C)n1nnnc1C(c1cccnc1)N1CCC(Cc2ccccc2)CC1 (configuration not stated)	KCNK9 inh -7.6
CCn1c(SCC(=O)N/N=C/c2cccs2)nc2ccccc21	Kir21 block -4.84
COCCCN(C(=O)C(C)Oc1ccc(Br)cc1)c1c(N)n(Cc2ccccc2)c(=O)[nH]c1=O (configuration not stated)	none
CN(C(=O)COC(=O)c1ccccc1SCC(=O)N1CCCC1)C1(C#N)CCCCC1	none (no result: Kir21 block, hERG rescue, KCNQ1 pot, KCNQ1 inh, KCNK9 inh)
CCOC(=O)c1c(-c2ccccc2)csc1NC(=O)CSc1nc(N)cc(N)n1	none
COc1cc(/C=C2/C(=O)N(c3ccc(Br)cc3)N=C2C)cc(OC)c1OC	KCNQ1 inh 8
CC(=O)N1CCC(N(CCCOC(C)C)S(=O)(=O)c2ccc([N+](=O)[O-])cc2)CC1	none
Cc1ccccc1OCC(=O)OCC(=O)c1c[nH]c2ccccc12	none (no result: Kir21 block, hERG rescue, KCNQ1 pot, KCNQ1 inh, KCNK9 inh)
O=c1c2ccc(Cl)cc2[nH]c(=S)n1CCC1=CCCCC1	hERG rescue 25, KCNQ1 pot 20
CC(C)[C@@H](C(=O)N[C@@H](C(=O)O)c1ccccc1)N1C(=O)N2CCc3c([nH]c4ccccc34)[C@@]2(C)C1=O	none
Cc1ccc(C(=O)NCC(=O)OCc2cccc(Br)c2)cc1	none
OC(CNC1CCCC1)COc1ccccc1Br (configuration not stated)	none
CSc1nnc(N2C(=O)C(O)=C(C(=O)c3ccco3)C2c2ccc(F)cc2)s1 (configuration not stated)	KCNQ1 inh 10
CCCCCn1cnc2sc(-c3ccccc3)cc2c1=O	none
CC1=C(C(=O)N2CCOCC2)C(c2ccc(OC(F)F)cc2)NC(=S)N1c1ccccc1 (configuration not stated)	none
O=C1c2[nH]nc(-c3ccccc3O)c2C(c2ccc(F)cc2)N1Cc1ccco1 (configuration not stated)	KCNQ1 inh 6
CSc1nc(N)nc2c1ncn2CC(=O)N[C@H](CO)Cc1c[nH]c2ccccc12	none (no result: Kir21 block, hERG rescue, KCNQ1 pot, KCNQ1 inh, KCNK9 inh)
Cc1ccc(-c2n[nH]c(=S)nc2-c2ccc(C)cc2)cc1	hERG rescue 6.7
O=C(NNC(=O)C1CCN(C(=O)Nc2ccccc2)CC1)c1ccc([N+](=O)[O-])cc1	none (no result: Kir21 block, hERG rescue, KCNQ1 pot, KCNQ1 inh, KCNK9 inh)
C#Cc1ccc(CN2CCC(C(=O)Nc3ccc(Oc4ccccc4)nc3)CC2)cc1	KCNQ1 inh 6
CNC(=O)/C(C#N)=C/c1c(N2CCN(c3ccc(OC)cc3)CC2)nc2c(C)cccn2c1=O	none
Cc1sc(NC(=O)c2ccco2)c(C(c2ccccc2)N2CCC(C)CC2)c1C (configuration not stated)	KCNK9 inh -7
COc1cc(C)ccc1OCCOCCOc1ccc(C)cc1[N+](=O)[O-]	none
Cc1ccccc1C(=O)N1CCC(C(=O)Nc2ccc(F)cc2)CC1	none
O=[N+]([O-])c1ccc(N2CCN(c3cccc(Cl)c3)CC2)nc1	KCNK9 inh -6.6
CCOc1[nH]n(-c2ccccc2)c(=O)c1C=Nc1ccc(OC)cc1	none
Cc1ccc(-n2c(SCc3cn4ccsc4n3)nc3ccccc3c2=O)cc1	KCNQ1 inh 7
COc1cc(C2NC(=O)CCC2[N+](=O)[O-])cc(OC)c1OC (configuration not stated)	none
Cc1ccc(C(=O)c2ccc(C)cc2)cc1	none
Cn1c2ccccc2c2c(C(=O)NCc3ccco3)cn(C3CCCCC3)c(=O)c21	none
Cc1cc(C)c(Cn2cnc(-c3ccc([N+](=O)[O-])cc3)c2)c(C)c1	KCNQ1 inh 6
Cc1[nH]c(=S)sc1Cc1ccc(F)cc1	KCNQ1 pot 9
OC(COCc1ccc(Cl)cc1)CN1CCN(CC(O)COCc2ccc(Cl)cc2)CC1 (configuration not stated)	Kir21 block -4.9
COc1ccccc1OCCCCN1CCN(c2ccccc2OC)CC1	none
COc1ccccc1CCC(=O)Nc1cccc(S(=O)(=O)N2CCCCCC2)c1	KCNQ1 inh 6
CC(=O)c1cc(F)ccc1OCC(=O)N1CCCc2ccccc21	Kir21 block -6.5
Cc1ccc(C(=O)C2(C)C3c4cc(Br)ccc4OC(=O)C32C(=O)c2ccco2)cc1 (configuration not stated)	KCNK9 inh -7.7
CCN1CCN(Cc2c(O)ccc3c2O/C(=C\C=C\c2ccccc2OC)C3=O)CC1	KCNQ1 inh 6
CCN(CC)CCCCCC(=O)Nc1ccccc1C(=O)Nc1ccccc1	none
C=C(C(=O)c1ccccc1)C(C)C(=C)C(=O)c1ccccc1	Kir21 block -4.38
Cc1cc([N+](=O)[O-])cc(/C=N/n2c(C)nc3ccccc3c2=O)c1O	none
Cc1ccccc1OC(C)C(=O)NCCC1=CCCCC1 (configuration not stated)	Kir21 block -8.9
COc1cccc(C(NC(C)=O)c2ccc3cccnc3c2O)c1 (configuration not stated)	none
COc1ccc(-c2c(C)nn(-c3ccccc3)c2N)cc1OC	hERG rescue 4.7
COc1ccc(Cl)cc1Nc1nc(C)nc2c1nnn2Cc1ccccc1	none
O=C(Nc1cc([N+](=O)[O-])ccc1O)c1cccc([N+](=O)[O-])c1	KCNQ1 inh 7
O=C(COC(=O)c1cc(=O)[nH]c2ccccc12)NCc1ccc(Cl)cc1	none (no result: Kir21 block, hERG rescue, KCNQ1 pot, KCNQ1 inh, KCNK9 inh)
O=[N+]([O-])c1ccc(NC(=S)N2CCc3ccccc32)cc1	KCNQ1 inh 9
Cc1sc(NC(=O)c2ccco2)c(C(c2cccnc2)N2CCN(c3ccc(F)cc3)CC2)c1C (configuration not stated)	KCNK3 block -12, KCNQ1 inh 8, KCNK9 inh -6.6
CC(C)(C)c1ccc(Cn2nnc3c(=O)[nH]c(C4CCCN(C(=O)c5cccs5)C4)nc32)cc1 (configuration not stated)	none
Cc1ccc(N(CC(=O)N/N=C/c2cccc(Br)c2)S(C)(=O)=O)cc1	none
COc1cccc(CC(=O)Nc2nc3ccccc3[nH]2)c1	hERG rescue 4.9
